# Measured values of several laboratories.
# Each line is one published result; the experiments were not run side by side.
# Cell line: MDA-MB-231
# Effect on: cell growth or viability
SMILES,assay,setting,IC50
COc1cc([C@@H]2c3cc4c(cc3[C@@H](O[C@@H]3O[C@@H]5CO[C@@H](C)O[C@H]5[C@H](O)[C@H]3O)[C@H]3COC(=O)[C@H]23)OCO4)cc(OC)c1O,SRB,72 h,3.3 µM
Cc1ccc(S(=O)(=O)n2cc(/C=N/NC(=O)Cc3cc(F)cc(F)c3)c3ccccc32)cc1,MTT,48 h,32.1 µM
COc1ccccc1/C=N/N=C1\C(=O)Nc2ccccc21,MTT,24 h,41.2 µg/mL
CC(=O)N1CCC(Nc2cc(C(=O)NC[C@H](O)CN3CCc4ccccc4C3)ncn2)CC1,CCK-8,72 h,> 100 µM
CN1CCc2c(c3ccccc3n2Cc2ccc(C(=O)NO)cc2)C1,CCK-8,48 h,24.7 µM
Cc1cc(NS(=O)(=O)c2ccc(NC(=O)/C(C#N)=C/c3ccncc3)cc2)no1,MTT,48 h,116 µM
Cc1ccc(S(=O)(=O)n2cc(/C=N/NC(=O)c3cccnc3)c3ccccc32)cc1,MTT,48 h,18.1 µM
COc1cc([C@@H]2c3cc4c(cc3[C@@H](O[C@@H]3O[C@@H]5CO[C@@H](C)O[C@H]5[C@H](O)[C@H]3O)[C@H]3COC(=O)[C@H]23)OCO4)cc(OC)c1O,MTT,48 h,21.2 µM
CO[C@H]1[C@H](O[C@H]([C@H]2O[C@@H](n3ccc(=O)[nH]c3=O)[C@H](O)[C@@H]2O)[C@H](NCCCNC(=O)[C@@H](NC(=O)[C@@H](NC(=O)N[C@H](C(=O)O)C(C)C)[C@@H]2CCN=C(N)N2)[C@@H](O)C(C)C)C(=O)O)O[C@H](CN)[C@H]1O,WST-1,,> 35 µM
CC1CCC(C(C)C)C(OC2=C(Cl)C(=O)c3ccccc3C2=O)C1 (stereo not shown),MTT,24 h,5 µg/mL
Cc1cc(NS(=O)(=O)c2ccc(NC(=O)/C(C#N)=C/c3cccnc3)cc2)no1,MTT,48 h,184 µM
C[C@H]1[C@H](C)CC[C@]2(C)CC[C@]3(C)C(=CC(=O)[C@@H]4[C@@]5(C)CC[C@@H](O)[C@](C)(C(=O)NCc6cn(-c7ccc(Br)cc7)nn6)[C@@H]5CC[C@]43C)[C@H]12,MTT,24 h,72.5 µM
Cc1ccc(S(=O)(=O)n2cc(/C=N/NC(=O)c3ccco3)c3ccccc32)cc1,MTT,48 h,29.6 µM
CC(C)[C@@H]1NC(=O)/C(=C/c2cnc[nH]2)NC1=O,SRB,,> 15 µM
Cc1ccc(S(=O)(=O)n2cc(/C=N/NC(=O)c3cc4ccccc4cc3O)c3ccccc32)cc1,MTT,48 h,16.4 µM
CC(=O)O[C@@]12CO[C@@H]1C[C@H](O)[C@@]1(C)C(=O)[C@H](O)C3=C(C)[C@@H](OC(=O)[C@H](O)[C@@H](NC(=O)OC(C)(C)C)c4ccccc4)C[C@@](O)([C@@H](OC(=O)c4ccccc4)[C@H]21)C3(C)C,MTT,24 h,> 50 µg/mL
Cc1ccc(S(=O)(=O)n2cc(/C=N/NC(=O)Cc3ccc(F)cc3F)c3ccccc32)cc1,MTT,48 h,26.4 µM
O=C1Nc2ccccc2/C1=N/N=C/c1cccc([N+](=O)[O-])c1,MTT,24 h,38.3 µg/mL
C=CC(C)(C)c1[nH]cnc1/C=C1/NC(=O)[C@H](C(C)C)NC1=O,SRB,,> 15 µM
CCCNC(=S)N/N=C/c1cccc2cc3ccccc3nc12,MTT,48 h,> 50 µM
O=c1[nH]cc(F)c(=O)[nH]1,MTT,48 h,12.2 µM
COc1ccccc1-n1cc(CNC(=O)[C@@]2(C)[C@H](O)CC[C@@]3(C)[C@H]2CC[C@]2(C)[C@@H]3C(=O)C[C@@H]3[C@@H]4[C@@H](C)[C@H](C)CC[C@]4(C)CC[C@]32C)nn1,MTT,24 h,71.2 µM
CCCc1cc2cc(-n3nc(C)c4c3CC(C)(C)CC4=O)cc(N3CCC(O)CC3)c2c(=O)[nH]1,MTS,,3.82 µM
C[C@H]1[C@H](C)CC[C@]2(C(=O)O)CC[C@]3(C)C(=CC[C@@H]4[C@@]5(C)CC[C@H](O)C(C)(C)[C@@H]5CC[C@]43C)[C@H]12,thymidine uptake,24 h,13.1 µM
COc1cccc(NC(=O)Nc2ccc(Oc3nc4ccccc4n4cnnc34)cc2)c1,MTT,24 h,21.7 µM
Cc1ccc(S(=O)(=O)n2cc(/C=N/NC(=O)Cc3ccccc3C(F)(F)F)c3ccccc32)cc1,MTT,48 h,20.1 µM
COc1ccc(-n2cc(CNC(=O)[C@@]3(C)[C@H](O)CC[C@@]4(C)[C@H]3CC[C@]3(C)[C@@H]4C(=O)C=C4[C@@H]5[C@@H](C)[C@H](C)CC[C@]5(C)CC[C@]43C)nn2)cc1,MTT,24 h,76.6 µM
CC(C)(C)c1cnc(CSc2cnc(NC(=O)C3CCN(C(=O)CCCCCCCN4Cc5cc6c(cc5C4)C(=O)N(C4CCC(=O)NC4=O)C6=O)CC3)s2)o1 (stereo not shown),MTT,,0.0796 µM
COc1cccc2c1C(=O)c1c(O)c3c(c(O)c1C2=O)C[C@@](O)(C(=O)CO)C[C@@H]3O[C@H]1C[C@H](N)[C@H](O)[C@H](C)O1,SRB,,0.18 µM
O=[N+]([O-])c1ccc(NC(=S)N/N=C/c2cccc3cc4ccccc4nc23)cc1,MTT,48 h,> 50 µM
COc1ccc(C(=O)N/N=C/c2cn(S(=O)(=O)c3ccc(C)cc3)c3ccccc23)cc1,MTT,48 h,34.4 µM
COc1cccc2c1C(=O)c1c(O)c3c(c(O)c1C2=O)C[C@@](O)(C(=O)CO)C[C@@H]3O[C@H]1C[C@H](N)[C@H](O)[C@H](C)O1,MTT,48 h,0.2 µM
C[C@H]1[C@H](C)CC[C@]2(C)CC[C@]3(C)C(=CC(=O)[C@@H]4[C@@]5(C)CC[C@@H](O)[C@](C)(C(=O)NCc6cn(-c7ccc(F)cc7)nn6)[C@@H]5CC[C@]43C)[C@H]12,MTT,24 h,71.4 µM
Cc1ccc(S(=O)(=O)n2cc(/C=N/NC(=O)c3cccc(Cl)c3)c3ccccc32)cc1,MTT,48 h,25.1 µM
COc1ccc(NC(=S)N/N=C/c2cccc3cc4ccccc4nc23)cc1,MTT,48 h,> 50 µM
Nc1ccn([C@@H]2O[C@H](CO)[C@@H](O)C2(F)F)c(=O)n1,MTT,48 h,4.07 µg/mL
O=C(Nc1ccc(Oc2nc3ccccc3n3cnnc23)cc1)Nc1cccc(Cl)c1,MTT,24 h,33.6 µM
